Experimental data reported in ChEMBL document CHEMBL3102852, “Design, synthesis and cytotoxic activity of novel sulfonylurea derivatives of podophyllotoxin” (Bioorg Med Chem, 2014).
pIC50: −log10 of the molar value.

How the values were obtained:
Assay type in all cases: functional, cell-based
[1] = Cytotoxicity against multidrug-resistant human KBVIN cells after 72 hrs by sulforhodamine B assay
Outline: (§1)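 Cells seeded at 3-5 × 10^3 per well in RPMI-1640 with 10% FBS containing various sample concentrations, incubated 72 h. Attached cells fixed with cold 50% trichloroacetic acid for 30 min, stained with 0.04% SRB for 30 min, bound dye solubilized in 10 mM Tris-base, absorbance read at 515 nm. Triplicate experiments; KBvin is a vincristine-selected MDR KB subline.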

KB = assay: Cytotoxicity against human KB cells after 72 hrs by sulforhodamine B assay; outline: as §1
A549 = assay: Cytotoxicity against human A549 cells after 72 hrs by sulforhodamine B assay; details: A549, 72 h; outline: as §1
DU-145 = assay: Cytotoxicity against human DU145 cells after 72 hrs by sulforhodamine B assay; details: DU-145, 72 h; outline: as §1

| Structure (SMILES) | pIC50 [1] | pIC50 (KB) | pIC50 (A549) | pIC50 (DU-145) |
| --- | --- | --- | --- | --- |
| COc1cc([C@@H]2c3cc4c(cc3[C@@H](NC(=O)NS(=O)(=O)c3ccccc3)[C@H]3COC(=O)[C@H]23)OCO4)cc(OC)c1O | 5.06 | 5.08 | 5.08 | 5.09 |
| COc1ccc(S(=O)(=O)NC(=O)N[C@@H]2c3cc4c(cc3[C@@H](c3cc(OC)c(O)c(OC)c3)[C@H]3C(=O)OC[C@@H]32)OCO4)cc1 | 5.06 | 5.02 | 5.12 | 5.02 |
| COc1cc([C@@H]2c3cc4c(cc3[C@@H](NC(=O)NS(=O)(=O)c3ccc(C)cc3)[C@H]3COC(=O)[C@H]23)OCO4)cc(OC)c1O | < 4.70 | < 4.70 | < 4.70 | < 4.70 |
| COc1cc([C@@H]2c3cc4c(cc3[C@@H](NC(=O)NS(=O)(=O)c3ccc(C(C)C)cc3)[C@H]3COC(=O)[C@H]23)OCO4)cc(OC)c1O | 5.08 | 5.02 | 5.11 | 5.03 |
| COc1cc([C@@H]2c3cc4c(cc3[C@@H](NC(=O)NS(=O)(=O)c3ccc(F)cc3)[C@H]3COC(=O)[C@H]23)OCO4)cc(OC)c1O | 5.10 | 5.05 | 5.11 | 5.02 |
| COc1cc([C@@H]2c3cc4c(cc3[C@@H](NC(=O)NS(=O)(=O)c3ccc(Cl)cc3)[C@H]3COC(=O)[C@H]23)OCO4)cc(OC)c1O | 5.10 | 4.98 | 5.04 | 4.94 |
| COc1cc([C@@H]2c3cc4c(cc3[C@@H](NC(=O)NS(=O)(=O)Cc3ccccc3)[C@H]3COC(=O)[C@H]23)OCO4)cc(OC)c1O | 4.85 | 4.93 | 5.06 | 4.95 |
| COc1ccc(S(=O)(=O)NC(=O)N[C@@H]2c3cc4c(cc3[C@@H](c3cc(OC)c(O)c(OC)c3)[C@H]3C(=O)OC[C@@H]32)OCO4)c(OC)c1 | 5.07 | 5.09 | 5.10 | 5.07 |
| COc1cc([C@@H]2c3cc4c(cc3[C@@H](NC(=O)NS(=O)(=O)c3ccc5ccccc5c3)[C@H]3COC(=O)[C@H]23)OCO4)cc(OC)c1O | 5.06 | 5.01 | 5.07 | 4.98 |
| COc1cc([C@@H]2c3cc4c(cc3[C@@H](NC(=O)NS(C)(=O)=O)[C@H]3COC(=O)[C@H]23)OCO4)cc(OC)c1OC | < 4.70 | < 4.70 | < 4.70 | < 4.70 |
| CCS(=O)(=O)NC(=O)N[C@@H]1c2cc3c(cc2[C@@H](c2cc(OC)c(OC)c(OC)c2)[C@H]2C(=O)OC[C@@H]21)OCO3 | < 4.70 | < 4.70 | < 4.70 | < 4.70 |
| COc1cc([C@@H]2c3cc4c(cc3[C@@H](NC(=O)NS(=O)(=O)c3ccccc3)[C@H]3COC(=O)[C@H]23)OCO4)cc(OC)c1OC | 5.75 | 5.85 | 5.80 | 5.84 |
| COc1cc([C@@H]2c3cc4c(cc3[C@@H](NC(=O)NS(=O)(=O)c3ccc(C)cc3)[C@H]3COC(=O)[C@H]23)OCO4)cc(OC)c1OC | < 4.70 | < 4.70 | < 4.70 | < 4.70 |
| COc1cc([C@@H]2c3cc4c(cc3[C@@H](NC(=O)NS(=O)(=O)c3ccc(Cl)cc3)[C@H]3COC(=O)[C@H]23)OCO4)cc(OC)c1OC | 5.70 | 5.76 | 5.72 | 5.76 |
| COc1cc([C@@H]2c3cc4c(cc3[C@@H](NC(=O)NS(C)(=O)=O)[C@H]3COC[C@H]23)OCO4)cc(OC)c1OC | < 4.70 | < 4.70 | < 4.70 | < 4.70 |
| COc1cc([C@@H]2c3cc4c(cc3[C@@H](NC(=O)NS(=O)(=O)c3ccc(C(C)C)cc3)[C@H]3COC[C@H]23)OCO4)cc(OC)c1OC | 4.88 | 4.96 | 4.93 | 4.93 |
| COc1ccc(S(=O)(=O)NC(=O)N[C@@H]2c3cc4c(cc3[C@@H](c3cc(OC)c(OC)c(OC)c3)[C@H]3COC[C@@H]32)OCO4)c(OC)c1 | < 4.70 | 4.92 | 4.83 | 4.84 |
| COc1cc([C@@H]2c3cc4c(cc3[C@@H](NC(=O)NS(C)(=O)=O)[C@H]3COC(=O)[C@H]23)OCO4)cc(OC)c1O | < 4.70 | < 4.70 | < 4.70 | < 4.70 |
| CCS(=O)(=O)NC(=O)N[C@@H]1c2cc3c(cc2[C@@H](c2cc(OC)c(O)c(OC)c2)[C@H]2C(=O)OC[C@@H]21)OCO3 | < 4.70 | < 4.70 | < 4.70 | < 4.70 |
| CCCCS(=O)(=O)NC(=O)N[C@@H]1c2cc3c(cc2[C@@H](c2cc(OC)c(O)c(OC)c2)[C@H]2C(=O)OC[C@@H]21)OCO3 | 4.86 | 4.96 | 5.10 | 4.92 |
| COc1cc([C@@H]2c3cc4c(cc3[C@@H](O[C@@H]3O[C@@H]5CO[C@@H](C)O[C@H]5[C@H](O)[C@H]3O)[C@H]3COC(=O)[C@H]23)OCO4)cc(OC)c1O [ETOPOSIDE] | < 4.70 | – | – | – |
